Screens deposited in PubChem BioAssay by several laboratories.
MEKK2wt PB1 HTS: raises or lowers MEK5 binding to wildtype human MEKK2 PB1 domain. binding response (% of control), % at 10 µM. bead flow cytometry, Alexa488-MEK5 binding to MEKK2 WT; actives lie on both sides. 290,000 tested, 1.1% active. Q9Y2U5; in the data active means binding response below about 67% or above about 130%
T cruzi inh: T. cruzi replication inhibition; AID 1885; 300,000 tested, 1.4% active; T. cruzi beta-gal in NIH3T3, luminescence, 90 h; inhibition, % (concentration not given with the values);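 active means mean inhibition across valid replicates above about 55%, limit read from the data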;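 further: signal also drops with host cell toxicity which is not excluded here; 0% = plate median of DMSO wells and 100% = zero luminescence signal; higher percent means less beta-gal luminescence so fewer parasites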
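Read-out: Parasite load inhibition, % | Test system: Mouse NIH/3T3 fibroblasts infected with β-gal-expressing T. cruzi Tulahuen C4 | Amount: 5,000 cells/well | Medium: DMEM, 2% fetal bovine serum | Signal: GalScreen β-gal luminescence, detergent lysis, 60 min | Timing: 3 h attach, ≥90 h co-culture | Also added: Tulahuen C4 trypomastigotes, 5000/well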
HCV NS3 hel inh: blocks Hepatitis C virus NS3 helicase unwinding. NS3 helicase DNA unwinding, Cy5 molecular beacon fluorescence. inhibition, % at 10.9 µM. 290,000 tested, 0.56% active. AID 1800;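 active means inhibition above the mean of all tested compounds plus 3 SD, set per campaign, cut at about 35% in these data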;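 further: 0% = DMSO wells and 100% = thioflavine S control wells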
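Measured by: Cy5 fluorescence, 0 and 60 min reads / Assay system: NS3 helicase fragment of HCV / Control set: low DMSO, high thioflavine S at 110 µM / Times: 1 h reaction at 25 °C, ATP-initiated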
FID counter: displaces DNA intercalator in HCV helicase counter-screen; DNA fluorescent intercalator displacement, fluorescence; inhibition, % at 7.9 µM; 290,000 tested, 0.17% active; in the data active means inhibition above about 37%;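 further: 0% = vehicle and 100% = reference compound; higher means more ethidium bromide displaced from hairpin DNA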
MEKK2 mut-MEK5: signal of MEK5 binding to mutant human MEKK2 PB1 domain; AID 1530; percent response, % at 10 µM; 290,000 tested, 0.35% active; bead flow cytometry, Alexa488-MEK5 binding to MEKK2 mutant; in the data active means percent response above about 24%, passing the limit was not always enough
MEKK3 PB1 HTS: modulators (inhibitors or enhancers) of MEK5 binding to human MEKK3 PB1 domain; bead-based flow cytometry, Alexa488-MEK5 binding to MEKK3; actives lie on both sides; 0 = blocked by unlabeled MEK5, 100 = vehicle; Q99759; binding response (% of control), % at 10 µM; 290,000 tested, 1.4% active; AID 1529;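 active means binding response more than 3 SD above or below the average of its plate-row segment, actives on both sides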;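 further: Alexa488 bead fluorescence after subtracting the streptavidin-only scavenger bead signal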
Target sequence (Q99759 whole entry, looked up, the tested form may be a part): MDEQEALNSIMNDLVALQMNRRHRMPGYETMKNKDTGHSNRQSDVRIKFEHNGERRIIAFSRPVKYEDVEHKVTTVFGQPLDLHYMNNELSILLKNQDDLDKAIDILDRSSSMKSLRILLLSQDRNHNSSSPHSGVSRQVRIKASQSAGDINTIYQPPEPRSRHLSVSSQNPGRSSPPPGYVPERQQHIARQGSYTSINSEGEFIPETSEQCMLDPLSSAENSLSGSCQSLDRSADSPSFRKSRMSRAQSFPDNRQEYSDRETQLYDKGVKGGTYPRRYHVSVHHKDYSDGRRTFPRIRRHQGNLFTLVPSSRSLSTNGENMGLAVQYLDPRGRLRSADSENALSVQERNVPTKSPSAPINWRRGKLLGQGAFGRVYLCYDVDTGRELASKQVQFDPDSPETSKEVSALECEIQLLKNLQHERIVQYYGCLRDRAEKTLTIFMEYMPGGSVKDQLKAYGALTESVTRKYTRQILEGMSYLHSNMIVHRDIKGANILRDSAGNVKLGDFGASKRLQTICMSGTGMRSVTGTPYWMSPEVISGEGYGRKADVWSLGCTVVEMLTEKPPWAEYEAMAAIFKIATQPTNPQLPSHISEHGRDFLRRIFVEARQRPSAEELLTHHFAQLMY
MEKK2wt confirm: raises or lowers MEK5 binding to wildtype human MEKK2, retest; shares compounds with MEKK3 PB1 HTS; binding response (% of control), % at 10 µM; bead flow cytometry, Alexa488-MEK5 binding to MEKK2 WT; actives lie on both sides; 5,900 tested, 2.4% active; in the data active means binding response below about 16% or above about 210%; inactive means in between
MEKK2mut-MEK5: signal of MEK5 binding to mutant human MEKK2, retest; percent response, % at 10 µM; 5,900 tested, 2% active; bead flow cytometry, Alexa488-MEK5 binding to MEKK2 mutant; shares compounds with MEKK3 PB1 HTS; AID 1893; in the data active means percent response mostly above about 71%, no sharp cut-off; inactive means mostly below about 38%;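 further: higher means compound restores mutant binding toward wildtype level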
MEKK3 confirm: MEKK3-MEK5 PB1 inhibition, single concentration confirmation. shares compounds with MEKK3 PB1 HTS. bead flow cytometry, Alexa488-MEK5 binding to MEKK3; hits give low values. binding response (% of control), % at 10 µM. 5,900 tested, 1.8% active. AID 1894;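 active means binding response below 72% of control, or above a set upper limit, though filed actives all read lower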;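 further: 100% = DMSO only wells and 0% = binding blocked by excess unlabeled MEK5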
An asterisk follows results filed as active; ? = inconclusive; nt = not tested or not shown; [ ] = remark or other dose. In the library only some 4.1% were active in any assay of this set; here they are far more common.

SMILES	MEKK2wt PB1 HTS	T cruzi inh	HCV NS3 hel inh	FID counter	MEKK2 mut-MEK5	MEKK3 PB1 HTS	MEKK2wt confirm	MEKK2mut-MEK5	MEKK3 confirm
CNc1nc(-c2c[nH]c3ccccc23)cs1	-4.0*[inhibitor]	-10	-11	5	2	94	-5.0*[inhibitor]	-5	91
O=c1c(Cl)c(N2CCC3(CC2)OCCO3)cnn1C12CC3CC(CC(C3)C1)C2	88	-6	-8	-32	-8	85	nt	nt	nt
CC(C)C[C@@H](COc1ccccc1)N1CCN(Cc2ccccc2)CCC1=O	107	5	10	-24	0	106	nt	nt	nt
Cc1ccc(C)c(-c2nc3ccc(N)cc3[nH]2)c1	33*[inhibitor]	-16	-4	2	13	108	104	7	105
COc1ccccc1NC(=O)C(=O)N/N=C/c1ccc([N+](=O)[O-])s1	60*[inhibitor]	62*	-4	2	-21	63*[inhibitor]	120	10	103
CCCOc1ccc(/C=N/NC(=O)CSCc2ccc([N+](=O)[O-])cc2)cc1OCC	106	23	13	-7	1	135*	104	8	106
CCOC(=O)C1CCCN(C(=O)c2cccc([N+](=O)[O-])c2C)C1 (stereo unspecified)	96	-11	7	-8	-5	98	nt	nt	nt
O=C(CNC(=O)c1ccc(S(=O)(=O)N2CCCC2)cc1)N/N=C/c1ccccc1Cl	69	14	7	-18	-20	73*[inhibitor]	100	-9	102
Cc1ccc(-n2nnnc2-c2cccc(C)c2)cc1	94	-4	4	-6	-4	97	nt	nt	nt
Clc1ccc(-c2nnc(CCc3ccccc3)o2)c(Cl)c1	62	-4	-3	-13	-12	55*[inhibitor]	102	-4	99
CCOc1ccccc1CNCCNC(=O)c1nonc1N	86	-6	-11	5	-11	86	nt	nt	nt
Cc1cc(C)cc(NC(=O)C2(c3cccs3)CCOCC2)c1	114	-3	5	-11	1	136*	95	-7	96
C/C(=N/NC(=O)CCC(=O)Nc1ccc(Br)cc1)c1ccc(Br)cc1	107	-16	7	-4	9	106	nt	nt	nt
CCc1cccc(OCC2Cn3c(nc4c3c(=O)n(C)c(=O)n4C)O2)c1 (stereo unspecified)	105	3	27	-36	1	100	nt	nt	nt
OCCN1CCN(CCSc2ccccc2)CC1	98	14	-5	4	-5	93	nt	nt	nt
O=C(O)CC1(CC(=O)Nc2ccccc2Br)CCCC1	nt	-21	nt	nt	nt	nt	nt	nt	nt
N#Cc1cn(N2CCCCC2)c(=O)[nH]c1=O	97	-4	9	-4	1	102	nt	nt	nt
Cc1n[nH]c(C)c1N1C(=O)c2cccc3c(N4CCCCCC4)ccc(c23)C1=O	67*[inhibitor]	38	-17	-41	40*	113	91	-7	96
Cc1noc(C)c1CSc1ncnc2sc3c(c12)CCC3	104	1	2	7	3	133*	97	-6	98
Cc1cc(=O)c2c(C)ccc(C)c2[nH]1	85	-1	-4	-1	-25	74*[inhibitor]	103	2	105
COc1cc(/C=N/NC(=O)C2(O)c3ccccc3-c3ccccc32)ccc1O	108	-9	2	-5	0	148*	99	-11	100
Cc1ccc(NC(=O)NNC(=O)C2CC(c3cccnc3)=NO2)cc1 (stereo unspecified)	92	-5	-27	-2	-5	89	nt	nt	nt
CC(=O)Nc1ccccc1C(=O)C(=O)Nc1cccc(C(=O)NCc2ccc(C)cc2)c1	108	-26	-6	-19	1	134*	96	-2	100
C=CCC(NCc1ccco1)c1ccc(OC)c(OC)c1 (stereo unspecified)	-1.0*[inhibitor]	-16	-1	-2	-16	0.0*[inhibitor]	93	-5	98
COc1ccc(CCNC(=S)Nc2ccc(C(C)C)cc2)cc1	115	-15	-13	-24	25	134*	101	-4	96
SMILES	MEKK2wt PB1 HTS	T cruzi inh	HCV NS3 hel inh	FID counter	MEKK2 mut-MEK5	MEKK3 PB1 HTS	MEKK2wt confirm	MEKK2mut-MEK5	MEKK3 confirm
CC1CCN(C(=O)COC(=O)CCc2c[nH]c3ccccc23)CC1	65	-13	-5	-19	-14	50*[inhibitor]	106	5	106
CCCS(=O)(=O)c1nc(S(=O)(=O)c2ccc(C)cc2)c(N2CCOCC2)s1	102	17	9	-31	5	101	nt	nt	nt
Cc1ccc(C)c(S(=O)(=O)N2CCCOC2CNC(=O)C(=O)NCc2ccc3c(c2)OCO3)c1 (stereo unspecified)	107	10	-3	-39	3	101	nt	nt	nt
Cc1ccc(S(=O)(=O)N2CCN(S(=O)(=O)N3CCC(C)CC3)CC2)cc1C	104	0	-4	-16	5	102	nt	nt	nt
Cn1ccnc1Sc1ccc(C=O)cc1[N+](=O)[O-]	91	1	-5	5	-2	74*[inhibitor]	94	-7	96
Cc1cccc(N=C2Sc3nc4c(C)c(C)ccc4cc3CN2CCN2CCOCC2)c1	144*	?	-62	7	24*	113	136	17	108
CCCCC1=CC2=C(c3ccco3)C(=O)C(C)(OC(=O)c3ccc(OC)cc3)C(=O)C2=CN1C(CO)CO (stereo unspecified)	144*	-3	nt	nt	4	115	97	-1	97
Cc1cc(-c2n[nH]c(=S)n2/N=C/c2sccc2C)n[nH]1	107	-4	1	-3	0	148*	104	0	102
O=C(CCCN1C(=O)c2cccc3cccc(c23)C1=O)NCc1cccs1	101	4	12	-6	-6	108	nt	nt	nt
CCOC(=O)C1=C(CN2CCN(C(=O)c3ccco3)CC2)NC(=O)NC1c1ccc(OC)cc1 (stereo unspecified)	101	0	1	-49	0	100	nt	nt	nt
